# Laboratory results as given in the RNAGym collection of RNA variant scans (doi:10.1101/gad.245936.114).
# Fewer inactive variants are shown than the library holds.
# B1: tRNA (parent)
# chain: CUCUCGGUAGCCAAGUUGGUUUAAGGCGCAAGACUUUAAUUUAUCACUACGAAAUCUUGAGAUCGGGCGUUCGACUCGCCCCCGGGAGAUUUUUUCCUCGAGCAA
# Variants of: B1
# Assay: nonsense suppression (GFP-seq) (ratio to wild type); higher = more function; SUP4oc tRNA, yeast GFP reporter sort-seq
# How it was run: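 Yeast carrying genome-integrated SUP4oc tRNA variants from a library with ~3% random mutations were grown in raffinose/galactose medium with 80 mg/L adenine. Each strain also carried a galactose-driven GFP ochre reporter and RFP. Cells were sorted into GFP/RFP bins, and each bin was Illumina-sequenced (phred ≥30). Nonsense suppression (GFPSEQ) is the bin median GFP/RFP, weighted by each variant's estimated cell share per bin, relative to wild-type SUP4oc; variants needed ≥100 reads and ≥30 cells.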
row,Variant,nonsense suppression
1,U57C U58A A62C,≤ 0.026
2,G59U,0.116
3,U63A G66U U71A A87G,≤ 0.026
4,G66C C82U,≤ 0.026
5,A60G U71C,0.0362
6,U63A C72U,0.133
7,G61A A87U,0.181
8,G61A A87G,0.197
9,G59A G61A U71G G78U,≤ 0.026
10,A60U C81U,0.818
11,G61U G78U,0.165
12,A62G C75U C83A,≤ 0.026
13,A62G G78U,0.0339
14,G65U G84U,≤ 0.026
15,G61A G69C,0.0625
16,G61A G69A,0.0276
17,A60U U71G,≤ 0.026
18,G65U G86A,≤ 0.026
19,G59U U63C,0.868
20,G61C U71C,0.061
21,U57G U71A,≤ 0.026
22,U55C G73U,0.0422
23,U55C G73A,0.0331
24,A62G G67A,≤ 0.026

row,Variant,nonsense suppression
1,G59U A74C C82U,≤ 0.026
2,U57A U63C,0.0744
3,U58C G61A,0.0586
4,U58C G61C,0.0324
5,A62C G78A,≤ 0.026
6,A60U A87G,1.02
7,A60G G78A,0.0542
8,A60G G78U,0.0498
9,U63G U70C C75U,0.099
10,A60C G61U,0.768
11,G61A C83A,0.0363
12,G61C G85C,0.045
13,A62G C75G,0.205
14,A62G C75A,0.219
15,U63G U71C,0.028
16,G59C G66U C83A A87C,≤ 0.026
17,U63C C75A,1.04
18,U63C C75U,1.1
19,A60U A62G,0.112
20,C64G C79A,≤ 0.026
21,U63A U76C,0.748
22,U63A G85U,0.23
23,U63A G85A,1.09
24,G61C G73A,0.213

row,Variant,nonsense suppression
1,U55C C83G,0.0314
2,U57A,0.0873
3,A60G G66U,0.0286
4,U63A C75G,1.13
5,U58G U70C,≤ 0.026
6,G61A C68U G69A G73A,≤ 0.026
7,U63G C72U,0.0334
8,G61C G69C C79G G84C,≤ 0.026
9,G61A A62U G84U,≤ 0.026
10,G65U G85A,≤ 0.026
11,U57A C75A,0.681
12,U57A C75U,0.03
13,G61A C75U,0.923
14,G61A C75A,0.842
15,A60C,0.489
16,A60U,0.984
17,A60G,1.14
18,C56U U58C G66U,≤ 0.026
19,U58A A60C,0.0508
20,U63G G69A,0.116
21,U63G G84C,0.0283
22,G61A G66C,≤ 0.026
23,C56U G88U,≤ 0.026
24,G66C G69C G73C G84C,≤ 0.026

row,Variant,nonsense suppression
1,A62C G85A,≤ 0.026
2,G61U U71A G86A,≤ 0.026
3,U55C U63G,≤ 0.026
4,U55C U63C,0.156
5,U55C U63A,0.244
6,A60G G85A,1.16
7,A60G G85U,0.138
8,A60G G85C,0.119
9,G66A G73A,0.182
10,G59A C75A,0.717
11,U55C U58A G67U,≤ 0.026
12,C56G G78C,≤ 0.026
13,U57G G85C,≤ 0.026
14,U57C G85A,0.757
15,C64G G85C,≤ 0.026
16,U63C U76C,0.693
17,U55C G65A,0.0796
18,U55C U63A C75G,0.0265
19,G59U A62C A89G,≤ 0.026
20,G61A G67A G73C,≤ 0.026
21,C64G C72U,≤ 0.026
22,U57A G66A G78C C82A,≤ 0.026
23,U57A G84U,0.0408
24,G59A U76G C77A,≤ 0.026

row,Variant,nonsense suppression
1,G59C C68A G88U A89C,≤ 0.026
2,U63G G73A,0.189
3,U55C C75U,0.903
4,A62U G78A,0.0537
5,G61C G78A C79U,≤ 0.026
6,U58C A89C,≤ 0.026
7,C56U,0.15
8,G61C C68U,0.633
9,U55G U63G U71C G88A,≤ 0.026
10,C56A U71A,≤ 0.026
11,G61A G73A,0.202
12,U58C G69A,≤ 0.026
13,G65U G67A,≤ 0.026
14,G61U C75U G85A,1.04
15,G59C G61C,≤ 0.026
16,U57G C68G C75G,≤ 0.026
17,G66U C68A G86A,≤ 0.026
18,A62U G84C,0.0347
19,A62G U63C G66A,≤ 0.026
20,G61A G78U,0.0402
21,A62U U71G,≤ 0.026
22,U57G U70G,≤ 0.026
23,U63C G78U,0.0499
24,U58A U70C G86C A89C,≤ 0.026

row,Variant,nonsense suppression
1,U55G A89U,≤ 0.026
2,A60C C79U,0.14
3,U63A C68U,0.755
4,U58C U63C,0.144
5,G66U C79A,≤ 0.026
6,G65C U76A,≤ 0.026
7,G61A G65A,0.127
8,C56A U63G,≤ 0.026
9,C64G G66U A87G,≤ 0.026
10,G59U G88A,≤ 0.026
11,U57C G73A,0.0414
12,G61A C72U,0.0666
13,G61A C72A,0.0325
14,A60C G66C,≤ 0.026
15,G61A G84C,0.0752
16,G61A G85U,0.429
17,A62C G67A,≤ 0.026
18,G61U U63G,0.232
19,G61U U63C,0.808
20,G65A G78C,≤ 0.026
21,G65A G78A,0.0493
22,C56G U58C G66C U70C,≤ 0.026
23,U58A G61A,0.0532
24,C64U C81A,≤ 0.026

row,Variant,nonsense suppression
1,U63G C80U,≤ 0.026
2,G59A G66C,≤ 0.026
3,U58C G61U U63C,≤ 0.026
4,A60U G65C C81G,0.203
5,U57A U76A,≤ 0.026
6,G61A C64G,0.0404
7,U55G U63A G86C,≤ 0.026
8,G66A U76C C81U,≤ 0.026
9,A60U G65U A74C C82A,≤ 0.026
10,U58G C77U,≤ 0.026
11,A60G A89U,0.0291
12,A62G G65C,≤ 0.026
13,U63G A87U,0.0518
14,G61U G67A,0.135
15,G61U G67U,≤ 0.026
16,U63A C75G U76C,1.19
17,U57C C81U G84U,≤ 0.026
18,G59C A87U,≤ 0.026
19,G65A G73C,≤ 0.026
20,G61U U76C,0.911
21,A60C G67A,≤ 0.026
22,A60G G69A,0.0526
23,G59C A60C U71G G78A,≤ 0.026
